In ChEMBL document CHEMBL4130515, “Identification of Privileged Antichlamydial Natural Products by a Ligand-Based Strategy” (J Nat Prod, 2017):
pIC50: −log10 of the molar value. Values after ≈ are worked out from the molar mass of the structure shown. Structures can show the parent of a compound that is named as a salt.

How the values were obtained:
Chlamydia pneumoniae [1] = assay: Antichlamydial activity against Chlamydia pneumoniae K7 infected in HL cells after 70 hrs by fluorescent microscopic analysis; type: functional, organism-based; details: for pIC50: K7, HL, 70 h; for MIC90: K7, 70 h
How it was run: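 HL cells grown to confluence, infected with C. pneumoniae K7 at MOI 0.3 in medium with 1 μg/mL cycloheximide, centrifuged 500 rpm 1 h, then 37 °C 1 h. At 2 h, inoculum replaced by cycloheximide medium with compound at 12 concentrations from 1 nM to 100 μM. Incubated 70 h at 37 °C, stained, and inclusions counted by fluorescence microscopy. Three runs; IC50 from variable-slope sigmoidal fit. Azithromycin 20 nM as positive control.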

Chlamydia pneumoniae [2] = assay: Antichlamydial activity against Chlamydia pneumoniae K7 infected in HL cells assessed as chlamydial inhibition at 50 uM after 70 hrs by fluorescent microscopic analysis; type: functional
How it was run: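 Confluent HL cells infected with C. pneumoniae K7 at MOI 0.3 in medium with 1 μg/mL cycloheximide, centrifuged 500 rpm 1 h, then held at 37 °C for 1 h. At 2 h, compound added at 50 μM or DMSO vehicle. After 70 h at 37 °C, inclusions stained and counted in four fields per coverslip under a fluorescence microscope (20×). Inhibition % is relative to mean vehicle counts.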

[3] = Cytotoxicity against human HL cells assessed as cell viability at 50 uM after 72 hrs by resazurin dye based fluorescence assay relative to control; details: HL cells, read-out: Activity
How it was run: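 HL cells grown overnight to confluence, then exposed to compound at 50 μM for 72 h at 37 °C, four parallel replicates. Read-out after 2 h with 20 μM resazurin in PBS, fluorescence at 570/590 nm (ex/em). Viability % is relative to cells in 0.25% DMSO medium. Usnic acid 50 μM as positive control.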

MIC90 (Chlamydia pneumoniae [1])	SMILES	pIC50 (Chlamydia pneumoniae [1])	inhibition at 50 µM (Chlamydia pneumoniae [2])	viability at 72 h, 50 µM [3]
–	CC(=O)N[C@H]1CN2CC[C@H](O)[C@@H]2[C@@H](O)[C@@H]1O	4.17	59.8%	86.6%
–	CCOC(=O)Oc1c(OC)cc(C(=O)O[C@H]2C[C@H]3CN4CCc5c([nH]c6cc(OC)ccc56)[C@@H]4C[C@H]3[C@@H](C(=O)OC)[C@@H]2OC)cc1OC	–	–	67.6%
–	C[C@@H]1C[C@H]2CC[C@H](O2)[C@H](C)C(=O)O[C@@H](C)C[C@@H]2CC[C@@H](O2)[C@@H](C)C(=O)O[C@H](C)C[C@H]2CC[C@H](O2)[C@H](C)C(=O)O[C@@H](C)C[C@@H]2CC[C@@H](O2)[C@@H](C)C(=O)O1	–	–	23.7%
–	C=C[C@](C)(O)CC[C@H]1C(=C)CC[C@H]2C(C)(C)CCC[C@]12C	4.45	60%	88.6%
–	CCC1=CC2CN3CCc4c([nH]c5ccccc45)[C@@](C(=O)OC)(C2)C13	4.28	68.1%	88.9%
–	COc1c(O)c2c(=O)cc(OC)c3c4c(OC)cc(=O)c5c(O)c(OC)c6c(c(c1CC(C)(O)C6C(C)=O)c23)c54 (configuration not stated)	–	–	-0.3%
–	O=c1cc(-c2ccccc2)oc2cc(O)ccc12 [7-HYDROXYFLAVONE]	–	–	71.1%
–	O=C1c2c(O)cc(O)cc2O[C@H](c2ccc(O)c(O)c2)[C@H]1O [(+)-TAXIFOLIN]	–	13.4%	95.2%
–	C=C1CC[C@H]2O[C@]2(C)CC[C@@H]2[C@@H]1CC2(C)C [(-)-CARYOPHYLLENE OXIDE]	–	35.7%	107%
–	Oc1cc(O)c2c(c1)O[C@H](c1ccc(O)c(O)c1)[C@H](O)C2 [(-)-EPICATECHIN]	–	41.7%	93.4%
–	C[C@@]1(CO)[C@H](O)CC[C@@]2(C)[C@H]1CC[C@H]1C[C@@H]3C[C@@]12CC[C@]3(O)CO [APHIDICOLIN]	–	-3.8%	92.3%
–	O=c1cc(-c2ccc(O)cc2)oc2cc(O[C@@H]3O[C@H](CO)[C@@H](O)[C@H](O)[C@H]3O)cc(O)c12 [APIGETRIN]	–	–	48.1%
–	c1cc2c(cc1[C@H]1OC[C@H]3[C@@H]1CO[C@H]3c1ccc3c(c1)OCO3)OCO2 [ASARININ]	–	–	57.1%
–	CC(=O)O[C@H]1C(=O)[C@@]2(C)[C@H]([C@H](OC(=O)c3ccccc3)[C@]3(O)C[C@H](O)C(C)=C1C3(C)C)[C@]1(OC(C)=O)CO[C@@H]1C[C@@H]2O [BACCATIN III]	–	–	34.6%
–	O=C(/C=C/c1ccc(O)c(O)c1)OCCc1ccccc1 [CAFFEIC ACID PHENETHYL ESTER]	–	–	46%
–	C/C=C(/C)C(=O)O[C@H]1CC[C@@]2(C)[C@@H]3CC[C@H]4[C@]5(O)C[C@H](O)[C@@]6(O)[C@@H](CN7C[C@@H](C)CC[C@H]7[C@@]6(C)O)[C@]5(O)C[C@@]42O[C@]13O [CEVADINE]	–	39%	98.6%
–	CO[C@H]1[C@@H](O)[C@@H](C)O[C@H](O[C@H]2[C@H](Oc3cccc4c(O)c5c(=O)oc6ccc(C)c7c(=O)oc(c34)c5c67)O[C@H](C)[C@H](O)[C@@H]2O)[C@@H]1O [CHARTREUSIN]	–	–	4%
–	CC(=O)O[C@H]1[C@H]2O[C@]23[C@@H]2CC[C@@H]4C[C@@H](O)CC[C@]4(C)[C@H]2CC[C@]3(C)[C@H]1c1ccc(=O)oc1 [CINOBUFAGIN]	–	–	0.2%
–	COc1ccc(C(=O)OC2C[C@H]3CC[C@H](C2)N3C)cc1OC (some centres not stated) [CONVOLVAMINE HYDROCHLORIDE]	–	21.1%	78.8%
–	O=c1oc2cc(O)ccc2c2oc3cc(O)ccc3c12 [COUMESTROL]	–	0%	96.3%
–	C[C@@H]1C[C@@H]([C@H](O)CC2CC(=O)NC(=O)C2)C(=O)[C@@H](C)C1 [CYCLOHEXIMIDE]	–	–	66.4%
–	COc1cc2c(cc1OC)[C@@H]1C(=O)c3ccc4c(c3O[C@@H]1CO2)C=CC(C)(C)O4 [DEGUELIN]	–	–	21.6%
–	CC1=CC(=O)C2=C(C)CC[C@@H]3[C@H](OC(=O)[C@H]3C)[C@@H]12 [DESACETOXYMATRICARIN]	–	30.1%	93.9%
–	COc1cc(/C=C/c2ccccc2)oc(=O)c1 [DESMETHOXYYANGONIN]	–	35.7%	89.8%
–	C[C@H]1O[C@@H](O[C@H]2[C@@H](O)C[C@H](O[C@H]3[C@@H](O)C[C@H](O[C@H]4CC[C@@]5(C)[C@H](CC[C@@H]6[C@@H]5CC[C@]5(C)[C@@H](C7=CC(=O)OC7)CC[C@]65O)C4)O[C@@H]3C)O[C@@H]2C)C[C@H](O)[C@@H]1O [DIGITOXIN]	–	–	0.1%
–	CC(C)[C@@]1(NC(=O)[C@@H]2C[C@@H]3c4cccc5[nH]cc(c45)C[C@H]3N(C)C2)O[C@@]2(O)[C@@H]3CCCN3C(=O)[C@H](Cc3ccccc3)N2C1=O [DIHYDROERGOCRISTINE MESYLATE]	–	–	2.7%

MIC90 (Chlamydia pneumoniae [1])	SMILES	pIC50 (Chlamydia pneumoniae [1])	inhibition at 50 µM (Chlamydia pneumoniae [2])	viability at 72 h, 50 µM [3]
–	CC(C)=CCC[C@](C)(O)[C@H]1CC[C@]2(C)[C@@H]1CC[C@@H]1[C@@]3(C)CCC(=O)C(C)(C)[C@@H]3CC[C@]12C [DIPTEROCARPOL]	–	–	32.1%
–	C[C@@H]1O[C@@H](OC[C@H]2O[C@@H](Oc3cc(O)c4c(c3)O[C@H](c3ccc(O)c(O)c3)CC4=O)[C@H](O)[C@@H](O)[C@@H]2O)[C@H](O)[C@H](O)[C@H]1O [ERIOCITRIN]	–	8.6%	75.2%
–	O=C1C[C@@H](c2ccc(O)c(O)c2)Oc2c1ccc(O[C@@H]1O[C@H](CO)[C@@H](O)[C@H](O)[C@H]1O)c2O [FLAVANOMAREIN]	–	22.1%	82.6%
–	Cc1cc2c(C(C)C)c(O)c(O)c(C=O)c2c(O)c1-c1c(C)cc2c(C(C)C)c(O)c(O)c(C=O)c2c1O [GOSSYPOL]	–	–	0.1%
–	Cn1c(-c2ccc3c(c2)OCO3)cc(=O)c2ccccc21 [GRAVEOLINE]	–	5.3%	100%
–	COc1ccc2c(c1)[nH]c1c(C)nccc12 [HARMINE HYDROCHLORIDE]	–	26%	87.3%
–	COc1ccc([C@@H]2CC(=O)c3c(O)cc(O[C@@H]4O[C@H](CO[C@@H]5O[C@@H](C)[C@H](O)[C@@H](O)[C@H]5O)[C@@H](O)[C@H](O)[C@H]4O)cc3O2)cc1O [HESPERIDIN]	–	26.8%	101%
–	C=CCc1ccc(O)c(-c2ccc(O)c(CC=C)c2)c1 [HONOKIOL]	–	–	8.8%
–	O=C1Nc2ccccc2/C1=C1/Nc2ccccc2C1=O [INDIRUBIN]	–	2%	92.5%
–	O=c1c(O[C@@H]2O[C@H](CO)[C@@H](O)[C@H](O)[C@H]2O)c(-c2ccc(O)c(O)c2)oc2cc(O)cc(O)c12 [ISOQUERCETIN]	–	38%	95.8%
–	CC1=C2C(=O)[C@H]3[C@@H](CC=C4C[C@@H](O)CC[C@@]43C)[C@@H]2CC[C@]12O[C@@H]1C[C@H](C)CN[C@H]1[C@H]2C [JERVINE]	4.59	74.8%	89.3%
–	CN1CCc2cc(O)c(O)cc2C1Cc1ccc(O)c(O)c1 (configuration not stated) [LAUDANOSOLINE HYDROBROMIDE]	–	–	72.8%
–	OC[C@@H]1CCCN2CCCC[C@H]12 [LUPININE]	–	28.2%	98.7%
1 µM (≈ 0.32 µg/mL)	COc1c(C)c2c(c(O)c1C/C=C(\C)CCC(=O)O)C(=O)OC2 [MYCOPHENOLIC ACID]	6.51	98%	86.6%
–	CCn1cc(C(=O)O)c(=O)c2ccc(C)nc21 [NALIDIXIC ACID]	–	–	15.8%
–	C[C@@H]1C/C=C/C=C/C=C/C=C/[C@H](O[C@@H]2O[C@H](C)[C@@H](O)[C@H](N)[C@@H]2O)C[C@@H]2O[C@](O)(C[C@@H](O)C[C@H]3O[C@@H]3/C=C/C(=O)O1)C[C@H](O)[C@H]2C(=O)O [NATAMYCIN]	–	–	67.1%
1.38 µM (≈ 0.499 µg/mL)	CC1COc2c(N3CCN(C)CC3)c(F)cc3c(=O)c(C(=O)O)cn1c23 (configuration not stated) [OFLOXACIN]	–	–	–
–	CC1(C)CC[C@]2(C(=O)O)CC[C@]3(C)C(=CC[C@@H]4[C@@]5(C)CC[C@H](O)C(C)(C)[C@@H]5CC[C@]43C)[C@@H]2C1 [OLEANOLIC_ACID]	–	–	36.3%
–	C=C1C(=O)[C@]23[C@H](O)[C@H]1CC[C@H]2[C@@]12CO[C@]3(O)[C@@H](O)[C@@H]1C(C)(C)CC[C@@H]2O [ORIDONIN]	–	–	0%
–	C[C@]1(C(=O)O)CCC[C@]2(C)c3cc(O)ccc3CC[C@@H]12 [PODOCARIC ACID]	–	–	27.9%
–	CCCCC[C@H](O)/C=C/C1=C(CCCCCCC(=O)O)C(=O)CC1 [PROSTAGLANDIN B1]	–	39.8%	109%
–	C[C@@H]1C[C@H]2O[C@@H]2/C=C\C=C\C(=O)Cc2c(Cl)c(O)cc(O)c2C(=O)O1 [RADICICOL]	–	–	0.6%
–	CN1CCc2cc3c(c4c2[C@H]1Cc1ccccc1-4)OCO3 [REMERINE HYDROCHLORIDE]	–	–	45.2%
–	c1ccc2c3c([nH]c2c1)CNCC3 [TRYPTOLINE]	–	4.9%	84.8%
–	O[C@H]1CCN2Cc3ccccc3N=C12 [VASICINE]	–	-1.4%	102%
